We go through 8 compounds from ChEMBL document CHEMBL1139898, “Structural effects on the phosphorylation of 3-substituted 1-beta-D-ribofuranosyl-1,2,4-triazoles by human adenosine kinase” (Bioorg Med Chem Lett, 2007).

Assay [1] concerns the target Adenosine kinase (Homo sapiens) (UniProt P55263). Put plainly: Inhibition of human adenosine kinase ribavirin phosphorylation activity. The essentials:
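Human adenosine kinase (clone 20-1) in Hepes pH 6.0 buffer with KCl, MgCl₂, 1 mM ATP, BSA, deoxycoformycin at 37 °C; 0.1 μM ribavirin initial substrate with test compound at 400 μM; ribavirin monophosphate formation followed by timed aliquots, acid quench and anion-exchange HPLC with UV detection.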

Assay [2] shares this target. Kind of assay: Specific activity of human adenosine kinase. The essentials:
(§1)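 Aliquots at 0, 1, 2, 4 h quenched with perchloric acid, neutralized, monophosphate resolved by anion-exchange HPLC (ammonium phosphate gradient), UV at λmax; conversion kept <10%, linear.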

For assay [3] the target is unchanged. Put plainly: Activity of human adenosine kinase relative to ribavirin. The arrangement: concentration or dose not given beside the values. In short, it runs like this: as §1

Activity calls are given as the source filed them. No cut-off for these calls is given here. A value given as a limit tells only on which side of the number the result lay.

Adenosine kinase (Homo sapiens), sequence (P55263 2-362 limits assumed): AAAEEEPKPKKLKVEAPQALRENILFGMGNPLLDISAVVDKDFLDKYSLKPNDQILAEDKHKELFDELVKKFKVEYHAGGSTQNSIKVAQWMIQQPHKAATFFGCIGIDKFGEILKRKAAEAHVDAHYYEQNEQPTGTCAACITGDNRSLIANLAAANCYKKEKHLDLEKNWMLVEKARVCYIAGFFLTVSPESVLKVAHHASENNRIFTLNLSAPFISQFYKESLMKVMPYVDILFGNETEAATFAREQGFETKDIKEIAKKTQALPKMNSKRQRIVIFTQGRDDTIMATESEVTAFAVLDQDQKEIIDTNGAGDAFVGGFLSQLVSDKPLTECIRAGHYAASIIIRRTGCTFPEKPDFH

For `O=[N+]([O-])c1ncn([C@@H]2O[C@H](CO)[C@@H](O)[C@H]2O)n1`, in assay [1], the result was inactive. Also, the figures for the Activity in assay [2] and in assay [3] were 36 nmol/mg/h and 18%, respectively.
Regarding `C/N=C(/N)c1ncn([C@@H]2O[C@H](CO)[C@@H](O)[C@H]2O)n1`, the outcome in assay [1] was inactive. For the same compound, the Activity in assay [2] turned out to be 11 nmol/mg/h; in assay [3], 5%.
`COC(=N)c1ncn([C@@H]2O[C@H](CO)[C@@H](O)[C@H]2O)n1`: in assay [1], the result was inactive. Moreover, the Activity is less than 4 nmol/mg/h in assay [2] and less than 2% in assay [3].
Consider `CC(=O)Nc1ncn([C@@H]2O[C@H](CO)[C@@H](O)[C@H]2O)n1`, for which the result in assay [1] was inactive. Also, the Activity in assay [2] is less than 4 nmol/mg/h; in assay [3], less than 2%.
For `NC(=O)c1ncn([C@@H]2O[C@H](CO)[C@@H](O)[C@H]2O)n1`, the Activity in assay [2] is 203 nmol/mg/h.
Turning to `O=C(O)c1ncn([C@@H]2O[C@H](CO)[C@@H](O)[C@H]2O)n1`, the outcome in assay [1] was inactive. Also, the Activity in assay [2] was less than 4 nmol/mg/h; in assay [3], less than 2%.
Regarding `CNC(=O)c1ncn([C@@H]2O[C@H](CO)[C@@H](O)[C@H]2O)n1`, the result in assay [1] was inactive. The Activity in assay [2] was determined as 19 nmol/mg/h; in assay [3] it was 9%.
For `CC(=O)c1ncn([C@@H]2O[C@H](CO)[C@@H](O)[C@H]2O)n1`, in that order: “inactive”, 20 nmol/mg/h and 10%.
